Activity calls are given as the source filed them. No cut-off for these calls is given here. Some results are limits rather than exact numbers.

Assay [1] addresses T1, Aldo-keto reductase family 1 member B1 (Homo sapiens, UniProt P15121). The assay is described as follows: Mixed non-competitive inhibition of human recombinant AKR1B1 expressed in Escherichia coli BL21(DE3)pLysS assessed as apparent dissociation constant for ESI complex using L-idose as substrate by secondary plot analysis. The essentials:
(§1)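 AKR1B1 rates measured at varied L-idose concentrations with and without several inhibitor concentrations, then Lineweaver–Burk analysis. […] Tight binders fitted with the Morrison equation, KM for L-idose taken as 3.8 mM. At least three independent experiments.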

For assay [2], the target named is T1, Aldo-keto reductase family 1 member B1. As to the kind of experiment: Mixed non-competitive inhibition of human recombinant AKR1B1 expressed in Escherichia coli BL21(DE3)pLysS assessed as apparent dissociation constant for EI complex using L-idose as substrate by secondary plot analysis. The essentials:
as §1

The target in assay [3] is T2, Tyrosine-protein phosphatase non-receptor type 1 (Mus musculus) (UniProt P35821).
T2 sequence (whole entry): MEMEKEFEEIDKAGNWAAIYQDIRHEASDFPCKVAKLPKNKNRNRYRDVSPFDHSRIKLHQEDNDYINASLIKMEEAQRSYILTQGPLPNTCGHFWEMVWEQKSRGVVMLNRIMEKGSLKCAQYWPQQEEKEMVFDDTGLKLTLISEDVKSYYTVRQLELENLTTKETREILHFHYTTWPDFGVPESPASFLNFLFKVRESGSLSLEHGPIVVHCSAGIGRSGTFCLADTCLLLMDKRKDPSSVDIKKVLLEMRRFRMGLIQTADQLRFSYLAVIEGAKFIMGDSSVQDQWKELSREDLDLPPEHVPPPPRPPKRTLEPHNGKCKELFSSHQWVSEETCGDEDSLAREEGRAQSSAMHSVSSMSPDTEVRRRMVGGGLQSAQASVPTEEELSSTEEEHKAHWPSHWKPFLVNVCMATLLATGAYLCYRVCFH
As to the kind of experiment: Inhibition of PTP1B in mouse C2C12 cells assessed as increase in Akt phosphorylation by measuring increase in ratio of pAkt to Akt at 20 uM treated for 15 mins by western blot analysis. The class given is cell-based. The method in brief: (§2)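 C2C12 cells starved 24 h, then given 10 nM insulin, 20 µM compound, or both, for 15 min. Washed in cold PBS, lysed in 1X Laemmli buffer, run on SDS-PAGE, blotted to PVDF. Probed with antibodies to phospho-Akt and total Akt, with actin as loading control. Bands quantified; triplicate, mean ± SD (n = 3).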
For orientation: A western blot detects proteins with antibodies after separation by electrophoresis.

The target of assay [4] is T3, Tyrosine-protein phosphatase non-receptor type 1 (Homo sapiens) (UniProt P18031).
T3 sequence (whole entry): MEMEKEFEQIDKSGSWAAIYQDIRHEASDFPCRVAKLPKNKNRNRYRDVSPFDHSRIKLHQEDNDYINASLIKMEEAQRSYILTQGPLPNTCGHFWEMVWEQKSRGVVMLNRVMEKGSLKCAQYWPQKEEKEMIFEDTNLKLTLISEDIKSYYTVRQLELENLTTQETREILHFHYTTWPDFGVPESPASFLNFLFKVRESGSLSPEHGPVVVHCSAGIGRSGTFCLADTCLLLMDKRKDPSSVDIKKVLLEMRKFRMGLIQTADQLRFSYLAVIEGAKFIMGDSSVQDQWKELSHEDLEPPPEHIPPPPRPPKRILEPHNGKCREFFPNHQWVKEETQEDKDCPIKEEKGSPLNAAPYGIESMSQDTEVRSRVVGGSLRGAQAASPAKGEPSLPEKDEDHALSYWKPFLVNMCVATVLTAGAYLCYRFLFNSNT
The assay is described as follows: Reversible inhibition of N-terminal polyHis-tagged human PTP1B1 (1 to 303 residues) expressed in Escherichia coli BL21(DE3)pLysS using pNPP as substrate pretreated with enzyme for 60 mins followed by 400-fold dilution with buffer containing substrate and measured after 15 mins by spectrophotometric analysis. The note with it: time 75.0 min. The method in brief: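 PTP1B incubated 60 min at 37 °C with saturating inhibitor, then diluted 400-fold into assay buffer containing 2.5 mM pNPP. Stopped after 15 min with 0.2 M KOH; absorbance read at 400 nm. Normalized to enzyme diluted with DMSO; mean ± SEM (n = 3).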

Assay [5] has as its system C2C12. As to the kind of experiment: Insulin-mimetic activity in mouse C2C12 cells assessed as stimulation of 2-NBDG uptake at 20 uM pretreated with compound and insulin for 15 mins followed by 2-NBDG addition and measured after 3 hrs by flow cytometry. The note with it: time 195.0 min. The class given is functional, cell-based. The essentials: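 C2C12 cells serum-starved 24 h, then 15 min with 10 nM insulin, 20 µM compound, or both. Washed, then 3 h in starvation medium containing 40 µM 2-NBDG. Trypsinized, washed, and fluorescence measured by flow cytometry. Quadruplicate; mean fluorescence ± SD.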
For orientation: In flow cytometry, cells or beads pass a laser one at a time.

In assay [6] the target is T4, Tyrosine-protein phosphatase non-receptor type 1 (Homo sapiens, UniProt P18031).
T4 sequence (P18031 whole entry): T3 sequence (whole entry)
The assay is described as follows: Inhibition of N-terminal polyHis-tagged human PTP1B1 (1 to 303 residues) expressed in Escherichia coli BL21(DE3)pLysS using pNPP as substrate by spectrophotometric analysis. The method in brief:
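His-tagged human PTP1B (1–303) from E. coli BL21(DE3)pLysS, assayed in 0.075 M β,β-dimethylglutarate pH 7.0 with 1 mM EDTA, 0.1 mM DTT and pNPP. Reaction stopped with 0.1 M KOH; p-nitrophenol read at 400 nm. IC50 from 15–16 inhibitor concentrations in triplicate, normalized to control, fitted by nonlinear regression. Single-point residual activity at 5 µM.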

Assay [7] relates to C2C12. The assay is described as follows: Effect on total Akt protein expression in mouse C2C12 cells at 20 uM incubated for 15 mins in presence of insulin by SDS-PAGE analysis. The class given is functional, cell-based. The essentials: as §2
In assay [8] the target is T2, Tyrosine-protein phosphatase non-receptor type 1 (Mus musculus). As to the kind of experiment: Inhibition of PTP1B in mouse C2C12 cells assessed as potentiation of insulin-induced Akt phosphorylation by measuring increase in ratio of pAkt to Akt at 20 uM treated for 15 mins in presence of insulin by western blot analysis. The class given is cell-based. The method in brief: as §2

The subject of assay [9] is C2C12. As to the kind of experiment: Effect on total Akt protein expression in mouse C2C12 cells at 20 uM incubated for 15 mins by SDS-PAGE analysis. The format is functional, cell-based. The essentials: as §2
The target of assay [10] is T5, Tyrosine-protein phosphatase non-receptor type 2 (Homo sapiens, UniProt P17706).
T5 sequence (P17706 whole entry): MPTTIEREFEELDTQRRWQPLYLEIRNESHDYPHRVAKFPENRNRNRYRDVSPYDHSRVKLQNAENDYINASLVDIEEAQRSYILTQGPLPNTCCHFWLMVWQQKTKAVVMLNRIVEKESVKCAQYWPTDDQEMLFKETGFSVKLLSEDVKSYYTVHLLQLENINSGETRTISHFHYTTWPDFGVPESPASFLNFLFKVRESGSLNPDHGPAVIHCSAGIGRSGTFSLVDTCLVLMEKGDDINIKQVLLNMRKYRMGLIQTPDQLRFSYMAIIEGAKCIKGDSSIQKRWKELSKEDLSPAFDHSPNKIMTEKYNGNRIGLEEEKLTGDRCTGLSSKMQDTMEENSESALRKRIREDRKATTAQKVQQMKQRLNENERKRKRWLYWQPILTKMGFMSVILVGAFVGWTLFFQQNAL
The assay is described as follows: Inhibition of N-terminal polyHis-tagged human recombinant TC-PTPb (1 to 415 residues) expressed in Escherichia coli BL21(DE3)pLysS.

In assay [11] the target is T1, Aldo-keto reductase family 1 member B1. As to the kind of experiment: Reversible inhibition of human recombinant AKR1B1 expressed in Escherichia coli BL21(DE3)pLysS assessed as recovery of enzyme activity using L-idose as substrate measured after extensive dialysis by NADPH oxidation based absorbance analysis. On the set-up: scale not given: the % may be the effect or the level left.

As to `O=C(O)CN1C(=O)/C(=C/c2cccc(OCCCCc3ccccc3)c2)SC1=S`, the Ki in assay [1] was determined as 0.03 µM; in assay [2], 0.08 µM. Moreover, the inhibition result in assay [3], in assay [4] and in assay [8] was “Active” in each case. For the same molecule, the result in the assay with C2C12 [5] was Active. In addition, the IC50 came out at 4.3 µM in [6] and 9 µM in assay [10]. The result with C2C12 [7] and with C2C12 [9] was inactive. In assay [11], the Activity is greater than 90%.

With `O=C(O)CCN1C(=O)/C(=C/c2cccc(OCCCCc3ccccc3)c2)SC1=S`, the Ki is 1.1 µM in assay [1] and 4 µM in [2]. Further, the inhibition entry in assay [3], in assay [4] and in [8] was “Active” throughout. In the assay with C2C12 [5], the outcome was Active. The IC50 in assay [6] stood at 3.2 µM; in assay [10], 25.8 µM. Besides, the result in the assay with C2C12 [7] and in the assay on C2C12 [9] was inactive. In [11], the Activity is greater than 90%.

For orientation: IC50 means the concentration that inhibits the measured activity by half.

The values above are taken from ChEMBL document CHEMBL5360543, “Designed multiple ligands for the treatment of type 2 diabetes mellitus and its complications: Discovery of (5-arylidene-4-oxo-2-thioxothiazolidin-3-yl)alkanoic acids active as novel dual-targeted PTP1B/AKR1B1 inhibitors” (Eur J Med Chem, 2023).
